An excerpt weighted towards active compounds, which were near 4.5% of everything screened.
TAAR1 agonist: human TAAR1 agonism; activation, % at 3 µM; actives 0.99% (n = 360,000); Q96RJ0; CHO RD-HGA16 TAAR1, Fluo-8 calcium fluorescence; vehicle wells 0%, saturating PEA agonist 100%;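 active = activation above the mean activation of all test compounds in the run plus 3 SD, cut at about 38% in these data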
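Assay system – CHO-derived RD-HGA16 cells with stable Gα16 and human TAAR1 · Compound dosing – one-point dosing at 3 µM (nominal) · Incubation – 17-24 h seeding, 75 min 37 °C dye, 30 min RT · Measured by – kinetic Fluo-8 calcium fluorescence · Control set – DMSO vehicle as 0%, PEA at EC100 as 100% · Repeats – single well for each compound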
CHO parental Ca: counter-screen for OX1R antagonists: effect in parental CHO cells; parental CHO-K1, ATP-induced calcium, Fluo-8 fluorescence; actives 0.63% (n = 330,000); AID 463079; inhibition, % at 5.6 µM;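 active = inhibition above that plate's mean sample inhibition plus 3 SD, cut at about 26% in these data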;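 note: 0% = ATP-challenged DMSO wells and 100% = DMSO wells without ATP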
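material = parental CHO cells | also added = ATP as calcium-mobilizing challenge | dosing = single point at 5.6 µM | detection = intracellular calcium via Fluo-8 no-wash fluorescent dye | read-out = % inhibition | benchmarks = low control ATP plus DMSO, high control DMSO only | repeats = one well per compound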
OX1R antag-1: blocks the human orexin 1 receptor; O43613; OX1R-expressing cells, FRET antagonist read-out; inhibition, % at 6.6 µM; actives 1.8% (n = 330,000); AID 485270; in the data active = inhibition mostly above about 38%, no sharp cut-off; inactive = mostly below about 40%;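 note: 0% = agonist challenge alone and 100% = reference antagonist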
GPR7 antag: human neuropeptides B/W receptor 1 antagonism | P48145 | GPR7-expressing cells, fluorescence antagonist assay | inhibition, % at 4.4 µM | actives 1.1% (n = 290,000) | AID 1861; in the data active = inhibition above about 16%, passing the limit was not always enough;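 note: cells stimulated with the agonist NPW; 0% = agonist with vehicle and 100% = vehicle without agonist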
Target sequence (P48145 whole entry, looked up): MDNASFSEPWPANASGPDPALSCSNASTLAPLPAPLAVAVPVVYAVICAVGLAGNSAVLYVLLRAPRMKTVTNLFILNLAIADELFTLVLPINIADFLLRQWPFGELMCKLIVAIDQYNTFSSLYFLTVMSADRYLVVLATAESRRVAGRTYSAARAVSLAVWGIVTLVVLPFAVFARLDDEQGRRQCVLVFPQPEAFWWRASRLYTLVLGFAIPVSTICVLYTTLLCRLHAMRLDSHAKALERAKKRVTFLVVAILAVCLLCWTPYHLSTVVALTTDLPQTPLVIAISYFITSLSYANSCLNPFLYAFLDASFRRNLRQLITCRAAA
TAAR1 antag: human TAAR1 antagonism; Q96RJ0; AID 624466; actives 1.5% (n = 360,000); inhibition, % at 3 µM; CHO RD-HGA16 TAAR1, Fluo-8 calcium fluorescence, antagonist;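 active = inhibition above a per-plate cutoff, the mean inhibition of test compounds on that plate plus 3 SD, cut at about 49% in these data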;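 note: 0% = DMSO plus EC80 beta-PEA response and 100% = DMSO alone without agonist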
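Test system: hTAAR1-expressing CHO RD-HGA16 cells, Gα16-coupled; Probe or stimulus: EC80 β-phenethylamine stimulus; Compound dosing: single nominal final test compound concentration of 3 µM; Timing: 140 s kinetic read after compound, 140 s after agonist; Signal: Fluo-8 calcium-sensitive fluorescence; Measure: % inhibition of agonist calcium response; Controls: DMSO and EC80 PEA controls.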
OX1R antag-2: human HCRTR1 antagonism | AID 434989 | actives 0.43% (n = 330,000) | CHO/OX1R cells, Fluo-8 calcium fluorescence, orexin A | O43613 | inhibition, % at 5 µM;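 active = inhibition above its plate's threshold, mean inhibition of all tested compounds on the plate plus 3 SD, cut at about 37% in these data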;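 note: 0% = orexin A challenge wells and 100% = SB-334867-A antagonist wells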
* = called active by the depositor; nt = no result given.

SMILES	TAAR1 agonist	CHO parental Ca	OX1R antag-1	GPR7 antag	TAAR1 antag	OX1R antag-2
COc1ccc(Nc2ccc(N3C(=O)CC(C)C3=O)cc2[N+](=O)[O-])cc1OC (centres undefined)	3.2	-15.1	40.1*	-6.4	-11.4	-23.8
CCOC(=O)Cn1c(=O)oc2cc(S(=O)(=O)NC3CCCc4ccccc43)ccc21 (centres undefined)	1.6	14.2	7.8	27.8*	18.9	-7.6
Cc1ccc(N/N=C(\C#N)C(=N)N2CCCCC2)cc1	0.5	-1.6	6.5	-1.1	3.4	-6.1
c1ccc(CNc2nc(NCc3ccccc3)c3ccccc3n2)cc1	nt	74.9*	6.7	74.1*	nt	89.3*
CCN1CCN(c2ncnc3c2cnn3-c2ccccc2)CC1	1.4	-4.1	12.7	-3.5	8.8	-23.2
NC(=O)C(=O)N/N=C/c1c2ccccc2cc2ccccc12	0.3	-14.4	82.0*	9.3	4.0	-6.2
O=C(N/N=C/c1cc2c(cc1Br)OCO2)c1ccccn1	-0.8	-30.3	1.9	-2.5	-3.7	-26.4
Oc1ccccc1OCC(O)c1ccccc1 (centres undefined)	0.0	3.9	7.4	-7.9	-16.6	-9.5
O=C(NCc1ccco1)Nc1c(Cl)cc(Cl)cc1Cl	1.8	nt	nt	nt	3.1	nt
Nc1c(N2CCCC2)cc(Cl)c2nonc12	nt	3.7	39.6*	-10.0	nt	4.4
